Test results as given in ChEMBL document CHEMBL5357047, “The development of thymol-isatin hybrids as broad-spectrum antibacterial agents with potent anti-MRSA activity” (RSC Med Chem, 2024).
Converted amounts (≈) assume the structure as drawn.

Experiments:
[1] = tested on: Staphylococcus aureus; assay: Anti-biofilm activity against Methicillin-resistant Staphylococcus aureus assessed as reduction in biofilm formation at 2XMIC measured after 48 hrs by crystal violet staining based analysis; type: functional
How it was run: (§1)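 Non-adherent cells washed off with water, stained with 0.5% crystal violet 30 min at 25 °C, dye eluted with 95% ethanol, OD 545 nm. Reported as % reduction versus untreated control. Triplicate.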

[2] = tested on: Staphylococcus aureus; assay: Anti-biofilm activity against Methicillin-resistant Staphylococcus aureus assessed as mean thickness of biofilm at 1XMIC measured after 48 hrs by crystal violet staining based phase contrast microscopy (reference value: 15.03+/-1.63 um); type: functional
[3] = tested on: Staphylococcus aureus; assay: Anti-biofilm activity against Methicillin-resistant Staphylococcus aureus assessed as reduction in biofilm formation at 1XMIC measured after 48 hrs by crystal violet staining based analysis; type: functional; how it was run: as §1
[4] = tested on: Staphylococcus aureus; assay: Anti-biofilm activity against Methicillin-resistant Staphylococcus aureus assessed as reduction in biofilm formation at 1/2XMIC measured after 48 hrs by crystal violet staining based analysis; type: functional; how it was run: as §1
[5] = tested on: Staphylococcus aureus; assay: Bactericidal activity against clinically isolated Staphylococcus aureus RBRJ010 assessed as inhibition of bacterial growth measured after 48 hrs by agar plate method; type: functional
How it was run: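 MBC: 10 μL from wells showing no INT colour change after broth microdilution subcultured on drug-free Mueller Hinton agar, 48 h at 37 °C aerobically; lowest concentration with no visible growth taken as MBC (μM). Triplicate.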

[6] = Cytotoxicity against mouse L929 cells assessed as reduction in cell viability measured after 72 hrs by MTT assay; type: toxicity, cell-based
How it was run: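 L929 cells (ATCC) grown in DMEM with 10% FBS and penicillin/streptomycin at 37 °C, 5% CO2; seeded at 5 × 10^3 cells per well and exposed to serial dilutions for 72 h, paclitaxel as positive control. MTT (5 mg mL−1), formazan dissolved in DMSO, absorbance at 490 nm; viability relative to control after blank subtraction; IC50 in μM.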

[7] = tested on: Acinetobacter baumannii; assay: Antibacterial activity against clinically isolated Acinetobacter baumannii RBRJ027 assessed as inhibition of bacterial growth at 50 uM measured after 48 hrs by agar well diffusion method; type: functional; conditions: read-out: IZ
[8] = tested on: Escherichia coli; assay: Antibacterial activity against Escherichia coli MTCC 119 assessed as inhibition of bacterial growth at 50 uM measured after 48 hrs by agar well diffusion method; type: functional; conditions: read-out: IZ
[9] = tested on: Staphylococcus aureus; assay: Antibacterial activity against clinically isolated Methicillin-resistant Staphylococcus aureus assessed as inhibition of bacterial growth at 50 uM measured after 48 hrs by agar well diffusion method; type: functional; conditions: read-out: IZ

**Q.** With Cc1ccc(C(C)C)c(OCc2cn(CCCN3C(=O)C(=O)c4ccccc43)nn2)c1 as the molecule, how does the “inhibition (INH)” value [1] read?
**A.** The value was 96.21%.

**Q.** What about the Activity [2] of the same molecule?
**A.** Its Activity is 1.11 um.

**Q.** What about the “inhibition (INH)” value [3] of the same molecule?
**A.** Its value is 89.63%.

**Q.** What about the “inhibition (INH)” value [4] of the same molecule?
**A.** Its value is 78.43%.

**Q.** And the MBC [5]?
**A.** The MBC was 3.9 µM (≈ 1.63 µg/mL).

**Q.** And the IC50 at 72 h [6]?
**A.** The IC50 at 72 h was 125 µM.

**Q.** What about the zone of inhibition at 50 µM [7] of the same molecule?
**A.** The zone of inhibition at 50 µM was 18.3 mm.

**Q.** And the zone of inhibition at 50 µM [8]?
**A.** Its zone of inhibition at 50 µM is 22.1 mm.

**Q.** What about the zone of inhibition at 50 µM [9] of the same molecule?
**A.** Its zone of inhibition at 50 µM is 28.8 mm.
